This is an account of results in ChEMBL document CHEMBL2158000 (Bioorg Med Chem Lett, 2012).

For one data set, the species on record is Homo sapiens. Kind of data set: Selectivity index, ratio of IC50 for human recombinant MAOA to IC50 for human recombinant MAOB.
In data set [1] the target is T1, Amine oxidase [flavin-containing] A (Homo sapiens, UniProt P21397).
T1 sequence (P21397 whole entry): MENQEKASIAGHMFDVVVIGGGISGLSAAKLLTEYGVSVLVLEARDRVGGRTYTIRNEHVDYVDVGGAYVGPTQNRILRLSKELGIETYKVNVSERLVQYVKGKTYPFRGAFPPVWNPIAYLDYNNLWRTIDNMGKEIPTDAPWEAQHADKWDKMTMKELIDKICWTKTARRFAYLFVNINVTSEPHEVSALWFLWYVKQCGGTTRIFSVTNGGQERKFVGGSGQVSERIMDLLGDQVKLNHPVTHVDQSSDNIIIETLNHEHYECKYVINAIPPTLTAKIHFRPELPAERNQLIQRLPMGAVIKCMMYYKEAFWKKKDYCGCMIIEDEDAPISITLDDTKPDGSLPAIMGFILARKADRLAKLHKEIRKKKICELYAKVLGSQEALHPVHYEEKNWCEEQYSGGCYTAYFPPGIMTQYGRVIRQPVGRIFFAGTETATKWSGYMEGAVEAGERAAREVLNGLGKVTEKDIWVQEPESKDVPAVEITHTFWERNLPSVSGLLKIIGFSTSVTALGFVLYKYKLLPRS
Kind of data set: Inhibition of human recombinant MAOA using kynuramine as substrate assessed as formation of 4-hydroxyquinoline after 20 mins by fluorescence spectrophotometry.

The target of data set [2] is T2, Amine oxidase [flavin-containing] B (Homo sapiens, UniProt P27338).
T2 sequence (P27338 whole entry): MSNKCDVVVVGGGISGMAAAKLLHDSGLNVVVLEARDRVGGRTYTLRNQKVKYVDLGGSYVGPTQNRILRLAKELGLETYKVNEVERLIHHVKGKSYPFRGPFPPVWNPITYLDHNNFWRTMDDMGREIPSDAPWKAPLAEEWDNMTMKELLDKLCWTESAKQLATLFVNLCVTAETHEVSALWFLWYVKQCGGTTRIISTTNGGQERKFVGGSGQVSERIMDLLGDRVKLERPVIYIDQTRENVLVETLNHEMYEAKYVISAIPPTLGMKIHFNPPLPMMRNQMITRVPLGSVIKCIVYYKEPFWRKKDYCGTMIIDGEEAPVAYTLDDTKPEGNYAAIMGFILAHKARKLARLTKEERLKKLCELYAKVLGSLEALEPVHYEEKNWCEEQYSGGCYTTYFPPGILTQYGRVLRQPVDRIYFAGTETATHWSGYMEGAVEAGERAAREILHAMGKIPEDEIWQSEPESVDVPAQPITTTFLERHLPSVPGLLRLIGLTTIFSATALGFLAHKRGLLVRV
Kind of data set: Inhibition of human recombinant MAOB using kynuramine as substrate assessed as formation of 4-hydroxyquinoline after 20 mins by fluorescence spectrophotometry.

Data set [3] deals with T2, Amine oxidase [flavin-containing] B. Kind of data set: Reversible inhibition of human recombinant MAOB using kynuramine as substrate assessed as residual activity at 100 times IC50 preincubated for 30 mins followed by 100 fold dilution measured after 20 mins by fluorescence spectrophotometry relative to control. Put shortly:
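MAO-B was preincubated with inhibitor at 10× and 100× IC50 for 30 min, then diluted to 0.1× and 1× IC50. Residual activity was measured by fluorometry of 4-hydroxyquinoline from kynuramine and expressed as % of control. Irreversible reference inhibitor was at 10× IC50, diluted to 0.1× IC50.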

The structures appear in SMILES notation.

For the compound `COc1ccc(CSc2ccc3c(c2)C(=O)NC3=O)cc1`, the Ratio IC50 in the data set listed under Homo sapiens was 82. Also, the IC50 – broadly, the concentration at which inhibition is half-maximal – in data set [1] came out at 1630 nM; in data set [2], 20 nM.
On the same counts, the results for `O=C1NC(=O)c2cc(SCc3ccc(Br)cc3)ccc21` are 37, 273 nM and 7.4 nM.
The matching figures for `O=C1NC(=O)c2cc(Sc3ccccc3)ccc21`: 8.1, 8030 nM and 986 nM.
In the case of `O=C1NC(=O)c2cc(SC3CCCCC3)ccc21`, the Ratio IC50 in the data set listed under Homo sapiens was 5.8. Moreover, the IC50 in data set [1] amounted to 1030 nM; in data set [2] it was 179 nM.
Turning to `O=C1NC(=O)c2cc(SCc3ccc(Cl)cc3)ccc21`, in the data set listed under Homo sapiens, the Ratio IC50 came out at 90. For the same compound, the figures for the concentration for half-maximal inhibition (IC50) in data set [1] and in data set [2] were 506 nM and 5.6 nM, respectively.
Consider `O=C1NC(=O)c2cc(Sc3ccc(Br)cc3)ccc21`, for which, in the data set listed under Homo sapiens, the Ratio IC50 came out at 2.8. Also, the IC50 came to 1010 nM in data set [1] and 364 nM in data set [2].
`O=C1NC(=O)c2cc(SCc3ccc(F)cc3)ccc21`: the Ratio IC50 in the data set filed under Homo sapiens stood at 141. Moreover, the IC50 in data set [1] was found to be 958 nM; in data set [2], 6.8 nM.
On the same counts, the results for `O=C1NC(=O)c2cc(SCCc3ccccc3)ccc21` are 76, 2270 nM and 30 nM.
Take `O=C1NC(=O)c2cc(SCc3ccccc3)ccc21`: in the data set filed under Homo sapiens, the Ratio IC50 was 427. Further, the Activity in data set [3] is on record as 28%. For the same compound, the concentration for half-maximal inhibition (IC50) in data set [1] came to 1920 nM; in data set [2], 4.5 nM.
In the case of `O=C1NC(=O)c2cc(Sc3ccc(Cl)cc3)ccc21`, in the data set listed under Homo sapiens, the Ratio IC50 came out at 3.7. Besides, the IC50 was found to be 1680 nM in data set [1] and 457 nM in data set [2].
The matching figures for `CC(C)CCSc1ccc2c(c1)C(=O)NC2=O`: 26, 380 nM and 15 nM.
